For one compound, Kd results are on record in ChEMBL document CHEMBL1129630, “Synthesis and structure-activity relationships of retinoid X receptor selective diaryl sulfide analogs of retinoic acid” (J Med Chem, 1996).

The experiment addresses T1, Retinoic acid receptor gamma (Mus musculus, UniProt P18911).
T1 sequence (P18911 whole entry): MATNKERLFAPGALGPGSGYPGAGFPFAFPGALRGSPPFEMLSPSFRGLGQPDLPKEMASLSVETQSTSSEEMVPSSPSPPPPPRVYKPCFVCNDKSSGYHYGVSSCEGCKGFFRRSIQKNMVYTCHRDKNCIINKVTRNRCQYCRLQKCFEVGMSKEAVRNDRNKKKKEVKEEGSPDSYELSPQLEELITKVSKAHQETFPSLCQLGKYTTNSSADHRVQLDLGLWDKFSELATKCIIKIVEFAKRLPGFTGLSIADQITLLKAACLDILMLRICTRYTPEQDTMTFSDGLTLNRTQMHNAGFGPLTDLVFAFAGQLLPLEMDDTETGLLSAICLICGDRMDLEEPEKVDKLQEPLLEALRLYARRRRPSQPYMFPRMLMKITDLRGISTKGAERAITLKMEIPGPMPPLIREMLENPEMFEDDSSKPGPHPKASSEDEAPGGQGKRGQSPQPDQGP
The experiment in a line: Dissociation constant for binding to Retinoic acid receptor gamma;NA=not active. In a few lines: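 Competitive binding assays against each receptor subtype, with Kd values taken from competition.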

Turning to `Cc1cc2c(cc1Sc1ccc(C(=O)O)cn1)C(C)(C)CCC2(C)C`, the Kd result is “Not Active”.
